# ChEMBL document CHEMBL1142154, “High-level vancomycin-resistant Staphylococcus aureus isolates associated with a polymicrobial biofilm” (2007)
# Experiments:
# Format in all cases: functional
# Enterococcus faecalis [1] = assay: Antibacterial activity against Enterococcus faecalis isolate 5744
# Enterococcus faecalis [2] = assay: Antibacterial activity against Enterococcus faecalis isolate 5743
# Enterococcus faecalis [3] = assay: Antibacterial activity against Enterococcus faecalis isolate 5742
# Enterococcus faecium [4] = assay: Antibacterial activity against Enterococcus faecium isolate 2547
# Outline: (§1)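 MICs by broth microdilution in cation-adjusted Mueller-Hinton broth, following CLSI guidelines. Test isolates were clinical VRE (E. faecium), MRSA and VRSA recovered from patient sites or from nephrostomy tube biofilm. Biofilm isolates were obtained by PBS lumen washes of tube segments, dilution in Butterfield buffer and plating on selective and blood agars at 35°C for 24 to 48 h.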
# Enterococcus faecium [5] = assay: Antibacterial activity against Enterococcus faecium isolate 5749
# Enterococcus faecium [6] = assay: Antibacterial activity against Enterococcus faecium isolate 5750
# Enterococcus faecium [7] = assay: Antibacterial activity against Enterococcus faecium isolate 5751
# Enterococcus faecium [8] = assay: Antibacterial activity against Enterococcus faecium isolate 5752; outline: as §1
# Enterococcus faecium [9] = assay: Antibacterial activity against Enterococcus faecium isolate 5753
# Enterococcus faecalis [10] = assay: Antibacterial activity against Enterococcus faecalis isolate 5745
# Enterococcus faecalis [11] = assay: Antibacterial activity against Enterococcus faecalis isolate 5746
# Staphylococcus aureus [12] = assay: Antibacterial activity against vancomycin-resistant Staphylococcus aureus isolate 595; outline: as §1
# Staphylococcus aureus [13] = assay: Antibacterial activity against methicillin-resistant Staphylococcus aureus isolate 5737; outline: as §1
# Staphylococcus aureus [14] = assay: Antibacterial activity against methicillin-resistant Staphylococcus aureus isolate 5739; outline: as §1
# Staphylococcus aureus [15] = assay: Antibacterial activity against methicillin-resistant Staphylococcus aureus isolate 2513; outline: as §1
# Staphylococcus aureus [16] = assay: Antibacterial activity against methicillin-resistant Staphylococcus aureus isolate 2530; outline: as §1
# Staphylococcus aureus [17] = assay: Antibacterial activity against vancomycin-resistant Staphylococcus aureus isolate 2514; outline: as §1
# Staphylococcus aureus [18] = assay: Antibacterial activity against methicillin-resistant Staphylococcus aureus isolate 5735; outline: as §1
# Staphylococcus aureus [19] = assay: Antibacterial activity against methicillin-resistant Staphylococcus aureus isolate 5736; outline: as §1
# Staphylococcus aureus [20] = assay: Antibacterial activity against methicillin-resistant Staphylococcus aureus isolate 5733; outline: as §1
# Staphylococcus aureus [21] = assay: Antibacterial activity against vancomycin-resistant Staphylococcus aureus isolate 5734; outline: as §1
Molecule,MIC (Enterococcus faecalis [1]) [µg/mL],MIC (Enterococcus faecalis [2]) [µg/mL],MIC (Enterococcus faecalis [3]) [µg/mL],MIC (Enterococcus faecium [4]) [µg/mL],MIC (Enterococcus faecium [5]) [µg/mL],MIC (Enterococcus faecium [6]) [µg/mL],MIC (Enterococcus faecium [7]) [µg/mL],MIC (Enterococcus faecium [8]) [µg/mL],MIC (Enterococcus faecium [9]) [µg/mL],MIC (Enterococcus faecalis [10]) [µg/mL],MIC (Enterococcus faecalis [11]) [µg/mL],MIC (Staphylococcus aureus [12]) [µg/mL],MIC (Staphylococcus aureus [13]) [µg/mL],MIC (Staphylococcus aureus [14]) [µg/mL],MIC (Staphylococcus aureus [15]) [µg/mL],MIC (Staphylococcus aureus [16]) [µg/mL],MIC (Staphylococcus aureus [17]) [µg/mL],MIC (Staphylococcus aureus [18]) [µg/mL],MIC (Staphylococcus aureus [19]) [µg/mL],MIC (Staphylococcus aureus [20]) [µg/mL],further results
O=C(N[C@H](CO)[C@H](O)c1ccc([N+](=O)[O-])cc1)C(Cl)Cl [CHLORAMPHENICOL],16,8,8,8,4,8,≤ 2,8,4,8,16,–,–,–,–,–,–,–,–,–,–
GENTAMICIN,–,–,–,–,–,–,–,–,–,–,–,32,> 64,> 64,< 4,< 4,64,16,> 64,> 64,MIC (Staphylococcus aureus [21]): > 64 µg/mL
C[C@H]1c2cccc(O)c2C(=O)C2=C(O)[C@]3(O)C(=O)C(C(N)=O)=C(O)[C@@H](N(C)C)[C@@H]3[C@@H](O)[C@@H]21.O [DOXYCYCLINE],8,4,4,16,8,16,16,16,8,4,≤ 0.25,4,0.5,≤ 0.25,≤ 0.25,≤ 0.25,4,4,4,4,MIC (Staphylococcus aureus [21]): 8 µg/mL
Cc1onc(-c2ccccc2)c1C(=O)N[C@@H]1C(=O)N2[C@@H]1SC(C)(C)[C@@H]2C(=O)O [OXACILLIN],–,–,–,–,–,–,–,–,–,–,–,> 16,> 16,> 16,> 16,> 16,> 16,> 16,> 16,> 16,MIC (Staphylococcus aureus [21]): > 16 µg/mL
CN(C)c1ccc(O)c2c1C[C@H]1C[C@H]3[C@H](N(C)C)C(O)=C(C(N)=O)C(=O)[C@@]3(O)C(O)=C1C2=O [MINOCYCLINE],16,8,8,32,16,32,16,32,16,8,0.12,–,–,–,–,–,–,–,–,–,–
C[C@H]1COc2c(N3CCN(C)CC3)c(F)cc3c(=O)c(C(=O)O)cn1c23.C[C@H]1COc2c(N3CCN(C)CC3)c(F)cc3c(=O)c(C(=O)O)cn1c23.O [LEVOFLOXACIN],–,–,–,–,–,–,–,–,–,–,–,16,16,16,16,16,16,16,16,16,MIC (Staphylococcus aureus [21]): 16 µg/mL
CCC[C@@H]1C[C@@H](C(=O)N[C@@H]([C@H]2O[C@H](SC)[C@H](O)[C@@H](O)[C@H]2O)[C@H](C)Cl)N(C)C1 [CLINDAMYCIN],–,–,–,–,–,–,–,–,–,–,–,> 8,≤ 0.12,≤ 0.12,> 8,≤ 0.12,> 8,> 8,> 8,> 8,MIC (Staphylococcus aureus [21]): > 8 µg/mL
CN[C@H](CC(C)C)C(=O)N[C@H]1C(=O)N[C@@H](CC(N)=O)C(=O)N[C@H]2C(=O)N[C@H]3C(=O)N[C@H](C(=O)N[C@H](C(=O)O)c4cc(O)cc(O)c4-c4cc3ccc4O)[C@H](O)c3ccc(c(Cl)c3)Oc3cc2cc(c3O[C@@H]2O[C@H](CO)[C@@H](O)[C@H](O)[C@H]2O[C@H]2C[C@](C)(N)[C@H](O)[C@H](C)O2)Oc2ccc(cc2Cl)[C@H]1O [VANCOMYCIN],2,2,2,–,–,256,256,–,256,2,2,64,–,–,–,–,32,–,–,–,–
CO[C@H]1/C=C/O[C@@]2(C)Oc3c(C)c(O)c4c(O)c(c(/C=N/N5CCN(C)CC5)c(O)c4c3C2=O)NC(=O)/C(C)=C\C=C\[C@H](C)[C@H](O)[C@@H](C)[C@@H](O)[C@@H](C)[C@H](OC(C)=O)[C@@H]1C [RIFAMPIN],0.5,1,1,> 4,> 4,4,> 4,> 4,> 4,1,2,–,–,–,–,–,–,–,–,–,–
CC[C@H]1OC(=O)[C@H](C)[C@@H](O[C@H]2C[C@@](C)(OC)[C@@H](O)[C@H](C)O2)[C@H](C)[C@@H](O[C@@H]2O[C@H](C)C[C@H](N(C)C)[C@H]2O)[C@](C)(O)C[C@@H](C)C(=O)[C@H](C)[C@@H](O)[C@]1(C)O [ERYTHROMYCIN],> 8,> 8,> 8,> 8,> 8,> 8,> 8,> 8,> 8,> 8,> 8,> 8,> 8,> 8,> 8,> 8,> 8,> 8,> 8,> 8,MIC (Staphylococcus aureus [21]): > 8 µg/mL
CN(C)[C@@H]1C(O)=C(C(N)=O)C(=O)[C@@]2(O)C(O)=C3C(=O)c4c(O)cccc4[C@@](C)(O)[C@H]3C[C@@H]12 [TETRACYCLINE],> 16,> 16,> 16,> 16,> 16,> 16,> 16,> 16,> 16,> 16,≤ 0.5,> 16,≤ 0.5,≤ 0.5,≤ 0.5,≤ 0.5,> 16,8,8,8,MIC (Staphylococcus aureus [21]): 16 µg/mL
CC1(C)S[C@@H]2[C@H](NC(=O)Cc3ccccc3)C(=O)N2[C@H]1C(=O)O [PENICILLIN G],2,2,2,128,128,256,256,128,256,2,2,–,–,–,–,–,–,–,–,–,–
